Source: PubChem BioAssay (several laboratories)
Compounds with a hit are over-represented: about 2.2% of the library has one in this group of screens.
RBBP9 inhibitor: human RBBP9 hydrolase inhibition. inhibition, % at 7.94 µM. recombinant RBBP9, FP-Rh probe fluorescence polarization. O75884. hit rate 0.2% among 220,000;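 active = inhibition above the campaign mean of all tested compounds plus 3 SD, cut at about 14% in these data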;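 note: plate controls were DMSO wells with RBBP9 for no effect and wells lacking RBBP9 protein for full effect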
Target sequence (O75884 whole entry, looked up): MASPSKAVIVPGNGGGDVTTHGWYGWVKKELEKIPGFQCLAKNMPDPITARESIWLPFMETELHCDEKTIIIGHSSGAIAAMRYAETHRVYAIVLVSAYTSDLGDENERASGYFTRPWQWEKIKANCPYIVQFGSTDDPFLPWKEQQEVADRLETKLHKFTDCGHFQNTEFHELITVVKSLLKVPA
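System: RBBP9 protein / Buffer or medium: Tris/NaCl buffer pH 8.0 with 0.1% Pluronic / Probe or stimulus: Serine-hydrolase probe FP-Rh, 375 nM pre-mixing / Dosing: 7.94 µM single dose, 0.794% DMSO / Times: enzyme-compound preincubation 30 min, then probe labeling 45 min, 25 °C / Technique: fluorescence polarization (mP), excitation 525 nm, emission 598 nm / Replication: singlicate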
MCL1-BIM inh: inhibitors of human MCL1 binding to BIM-BH3 peptide | Q07820 | GST-MCL1 / FITC-Bim-BH3 fluorescence polarization | inhibition, % at 10.9 µM | hit rate 0.68% among 320,000 | AID 2057;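 active = inhibition above the mean inhibition of all tested compounds plus 3 SD, set per campaign, cut at about 40% in these data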;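 note: 0% = DMSO wells and 100% = unlabeled Bim-BH3 peptide control; higher means more loss of mP so more displacement of Bim peptide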
Mcl1-Bid inh: disrupts binding of human Mcl-1 to Bid peptide; Q07820; inhibition, % at 21.7 µM; TR-FRET Mcl-1/Bid-Dy647 peptide binding, 1536-well; AID 1021; hit rate 0.97% among 220,000;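 active = compounds that cut the binding signal by more than half at the single screening dose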;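 note: His-tagged Mcl-1 with europium anti-His antibody binding Bid BH3 peptide; 0% = Mcl-1 plus peptide wells and 100% = peptide-only wells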
Bim-Mcl-1: disrupts Bim peptide binding to human Mcl-1. Bead-based flow cytometry, Bim peptide-Mcl-1 binding. inhibition, % at 10 µM. hit rate 0.1% among 190,000; in the data active = inhibition above about 40%;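 note: 0% = no compound tracer wells and 100% = peptide blocker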
EBV gp42 inh: EBV gp42 inhibition; Q1HVG2; Fluorescence polarization binding assay, mP read-out; inhibition, % (tested at 21.74 µM); hit rate 0.42% among 220,000; in the data active = inhibition above about 50%
Target sequence (Q1HVG2 whole entry, looked up): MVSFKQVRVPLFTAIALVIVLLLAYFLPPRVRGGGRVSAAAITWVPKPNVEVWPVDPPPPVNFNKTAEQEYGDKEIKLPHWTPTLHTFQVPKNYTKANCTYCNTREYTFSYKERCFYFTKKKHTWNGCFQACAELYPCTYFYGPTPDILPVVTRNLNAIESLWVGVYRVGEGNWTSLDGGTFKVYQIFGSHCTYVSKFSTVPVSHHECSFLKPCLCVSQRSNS
Mcl1-Noxa inh: disrupts binding of human Mcl-1 to Noxa peptide | Q07820 | TR-FRET Mcl-1/Noxa peptide binding, 2 h | inhibition, % at 21.7 µM | hit rate 1.5% among 220,000 | AID 1022;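 active = compounds that cut the protein-peptide binding signal by more than 50% relative to plate controls in a single-dose test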;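 note: His-tagged Mcl-1 with rhodamine Noxa BH3 peptide and terbium anti-His antibody; 0% = Mcl-1 plus Noxa peptide wells and 100% = peptide-only wells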
* hit, by the source's call; . = not tested or not shown.

SMILES	RBBP9 inhibitor	MCL1-BIM inh	Mcl1-Bid inh	Bim-Mcl-1	EBV gp42 inh	Mcl1-Noxa inh
Nc1ccccc1Nc1ccccc1	4	1	75*	0	-9	52*
CN(C)c1cc(NC(=O)CN2CCCC2)c2ccccc2n1	7	4	37	.	0	54*
O=C(Cn1nnc(-c2ccccc2)n1)N/N=C/c1cccc([N+](=O)[O-])c1	-4	7	-7	-3	-4	11
O=c1c2c(nc3cc(-c4ccc(F)cc4)[nH]n13)CCCC2	-10	9	-24	0	1	52*
CCC(NC(=O)CCc1c(C)c2cc3c(-c4ccccc4)coc3cc2oc1=O)C(=O)O (configuration not stated)	.	0	.	.	.	.
CC1(C)CC(O)C(C(O)c2cccc([N+](=O)[O-])c2)C(C)(C)N1 (configuration not stated)	-11	7	-5	0	-20	-3
Cc1ccc2[nH]c(O)c(N=Nc3nc4ccccc4s3)c2c1	2	22	51*	.	14	95*
NCCNC[C@@H]1COC2(CCCCCCCCCCC2)O1	-14	-2	59*	.	-13	24
COC(=O)c1ccc(C2Nc3ccc(/C(C)=N/NC(=O)C(OC)c4ccccc4)cc3C3C=CCC32)cc1 (configuration not stated)	1	61*	.	13	.	.
CCN(CC)C(=O)c1sc(NC(=O)c2cc(-c3ccc(C)s3)nc3ccccc23)c(C(=O)OC)c1C	-5	3	11	0	-29	61*
O=C1CCC(=O)N1c1nc2n(n1)C(c1ccccc1)C=C(c1ccc(Br)cc1)N2 (configuration not stated)	-1	29	-93	-1	51*	-2
O=C(COC(=O)C1CCC1)NCCc1ccc(Cl)cc1Cl	.	0	.	.	.	.
Cc1ccc(C(=O)C[n+]2cccc3ccccc32)cc1	-5	-2	0	-2	-25	-5
COc1ccc(F)cc1S(=O)(=O)NCC(=O)NCc1cc(=O)n(C)c(=O)n1C	.	11	.	.	.	.
CCc1ccc2c(COn3nnc4ccc(S(=O)(=O)N(C)C)cc43)cc(=O)oc2c1	3	-5	53*	-9	-7	12
N#C/C(=C\c1ccc(OC(=O)c2ccc(Cl)s2)cc1)c1nc2ccccc2[nH]1	-2	-12	-10	6	20	19
Cc1occc1C(=O)Nc1ccc([N+](=O)[O-])cc1Br	.	1	.	.	.	.
CC(=O)Nc1ccc(NC(=O)CCc2nc3sc4c(c3c(=O)[nH]2)CCCC4)cc1	.	8	.	.	.	.
O=C1c2ccccc2C(=O)N1c1cccc(-c2csc(Nc3ccc4c(c3)OCO4)n2)c1	3	53*	38	1	5	62*
O=C(/C(=C(\[O-])c1ccccc1)[n+]1ccc2ccccc2c1)c1ccc([N+](=O)[O-])cc1	-5	14	3	-5	-6	12
O=C(CN1CCCc2ccccc21)NC(=O)NCc1ccccc1	-9	4	-50	.	0	-10
CN(C)c1ccc(NC(=O)CCCc2ccccc2)cc1	1	20	7	-1	-25	79*
CCCCC(=O)N1CCN(c2nc3ccc(Cl)cc3s2)CC1	.	2	.	.	.	.
COc1cc(/C=N/NC(=O)c2cccnc2)ccc1OC(=O)c1ccc([N+](=O)[O-])cc1	-2	-1	34	1	-1	58*
Cc1ccc(-c2nc3ccccc3s2)cc1NC(=S)NC(=O)/C=C/c1ccco1	-7	7	-2	0	-2	-7
SMILES	RBBP9 inhibitor	MCL1-BIM inh	Mcl1-Bid inh	Bim-Mcl-1	EBV gp42 inh	Mcl1-Noxa inh
Oc1ccc(/C=N/Nc2cccc3cccnc23)c(O)c1	8	12	-39	0	8	62*
O=C(/C=C/c1ccco1)NC(=S)Nc1cc(-c2nc3ccccc3s2)ccc1Cl	-4	-2	63*	-4	-17	64*
Cc1ccc(NC(=O)C2CCN(S(=O)(=O)c3ccc4c(c3)CCCC(=O)N4)CC2)c(Br)c1	.	4	.	.	.	.
COc1ccc(/C=C2\SC(=S)N(CCC(=O)Nc3ccc(O)cc3)C2=O)cc1	.	7	.	.	.	.
CC(C)(C)NC(=O)CN(C(=O)CCC(=O)Nc1nccs1)c1cccc(C(F)(F)F)c1	.	-1	.	.	.	.
COc1ccc(NC(=O)COC(=O)Cn2nnc3ccccc32)cc1	-7	-2	-2	-4	-6	-21
CC(=O)Nc1ccc(-n2cc(-c3ccccc3)[nH]c2=S)cc1	-12	6	-31	-7	-14	53*
CN(C)c1ccc(C(CNC(=O)c2ccccc2Br)c2c[nH]c3ccccc23)cc1 (configuration not stated)	2	-5	-55	-4	-22	78*
CN1C(=O)C(=C2CCCCCC2)SC1=S	3	9	-42	-1	-23	4
COc1ccc(-c2nnn(CC(=O)N(CCCO)C(C(=O)NC3CCCC3)c3ccncc3)n2)cc1 (configuration not stated)	-4	4	87*	0	5	7
CN(Cc1cnn(Cc2ccccc2)c1)C(=O)CN=C1NS(=O)(=O)c2ccccc21	.	3	.	.	.	.
O=C(CN1C(=O)S/C(=C/c2cccn2-c2ccc(O)cc2)C1=O)N1CCCC1	.	1	.	.	.	.
Cn1c(SCC(=O)Nc2ccc3nc(SCC(=O)N4CCCC4)sc3c2)nnc1-c1ccccc1	-7	29	35	-8	83*	97*
O=C(NN1CCOCC1)c1cc(-c2ccc(Br)s2)nc2ccccc12	-8	-5	4	-3	-2	6
O=C(Oc1ccc(OC(=O)c2ccncc2)cc1)c1ccncc1	.	-1	.	.	.	.
Cc1ccc(C(=O)N[C@@H](Cc2ccccc2)C(=O)N2CCC3(CC2)NCCc2[nH]cnc23)cc1C	.	1	.	.	.	.
Cc1cc(OC(C)C(=O)N2CCN(c3ccc(F)cc3)CC2)c2c(C)cc(=O)oc2c1 (configuration not stated)	.	-4	.	.	.	.
Cc1cc(OCC(O)CNC(C)c2ccccc2)ccc1C(C)C (configuration not stated)	.	2	.	.	.	.
COc1cc(/C=N/NC(=O)CCOc2ccccc2C)cc(Br)c1O	-4	12	-30	-1	-2	67*
O=[N+]([O-])c1ccc(-c2c[nH]c(=S)[nH]2)cc1	-11	12	-36	.	2	95*
COc1cc(/C=C(\C#N)c2nc3ccccc3s2)ccc1OCC(=O)Nc1ccccc1	-4	-94	78*	0	-88	17
